# Bioassay records deposited in PubChem by Sanford-Burnham Center for Chemical Genomics.
# Most compounds without a hit are left out; they make up all but 2.3% or so of the library.
# LMPTP inh – LMPTP (human) inhibition | P24666 | recombinant LMPTP-A, OMFP fluorogenic substrate, fluorescence intensity | inhibition, % at 20 µM | actives 0.22% (n = 360,000) | AID 651560;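 active = compounds that cut the enzyme signal by at least half of the control window in the single-dose screen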;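 note: plate controls were DMSO wells with enzyme plus substrate for no effect and substrate without enzyme for full effect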
#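 Material: LMPTP-A; amount: 0.625 nM enzyme; doses: single 20 µM dose; times: reaction 50 min, room temperature, dark; technique: fluorescence intensity of OMFP turnover product; benchmarks: no-enzyme and uninhibited controls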
# Scp1 inh – blocks human Scp-1 phosphatase activity. Q9GZU7. Recombinant Scp1, phosphopeptide, malachite green phosphate absorbance. inhibition, % at 20 µM. AID 493091. actives 0.88% (n = 340,000);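 active = inhibition above about 50% at 20 µM, limit read from the data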;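 note: plate controls were DMSO wells with enzyme for no effect and wells lacking enzyme for full effect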
#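 Test system – truncated SCP-1 phosphatase (76-261aa) · Reagent – Phosphorylated 17-residue peptide substrate · Incubation – 45 min room-temperature reaction, 5 min colour, 30 min stabiliser · Detection – colorimetric phosphate reagent with accelerator and stabiliser, absorbance at 630 nm · Measure – % inhibition at 20 µM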
# Rpn11 inh – blocks the human proteasome subunit Rpn11. O00487. human 26S proteasome, Ub4-pepOG fluorescence polarization; 20S core pre-blocked with epoxomicin. inhibition, % at 20 µM. actives 0.59% (n = 360,000). AID 588493;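 active = inhibition at 20 µM, scaled to each plate's controls, above about 33%, limit read from the data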
# SUMO1 PPI mod – modulators of human SUMO1-mediated protein-protein interactions | inhibition, % at 20 µM | SUMO1 binding to a labelled peptide, TR-FRET, 1 h | actives 0.33% (n = 360,000); in the data active = inhibition above about 37%
# STEP inh – blocks human striatal-enriched tyrosine phosphatase; recombinant STEP, OMFP fluorogenic substrate, fluorescence; inhibition, % at 20 µM; actives 0.25% (n = 360,000); AID 588621;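 active = inhibition at 20 µM, scaled per plate between control wells, above about 37%, limit read from the data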;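 note: 0% = DMSO with enzyme and substrate and 100% = substrate only without enzyme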
#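 Material: STEP (striatal-enriched tyrosine phosphatase) enzyme, cell-free; Compound dosing: 20 µM single dose in 1% DMSO; Technique: fluorescence read at 480 nm ex / 540 nm em; Times: reaction 20 min, ambient temperature; Medium: 50 mM Bis-Tris pH 6.0 with 2.5 mM DTT and 0.005% Tween 20; Also added: OMFP at 25 µM.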
# DNMT1 block – blocks human DNA methyltransferase DNMT1. AID 588458. P26358. DNMT1 molecular beacon, Hinp1I cleavage, fluorescence. inhibition (reported as % activation of signal), % at 10 µM. actives 0.83% (n = 360,000); in the data active = inhibition above about 50%
# Target sequence (P26358 504-1616 limits assumed): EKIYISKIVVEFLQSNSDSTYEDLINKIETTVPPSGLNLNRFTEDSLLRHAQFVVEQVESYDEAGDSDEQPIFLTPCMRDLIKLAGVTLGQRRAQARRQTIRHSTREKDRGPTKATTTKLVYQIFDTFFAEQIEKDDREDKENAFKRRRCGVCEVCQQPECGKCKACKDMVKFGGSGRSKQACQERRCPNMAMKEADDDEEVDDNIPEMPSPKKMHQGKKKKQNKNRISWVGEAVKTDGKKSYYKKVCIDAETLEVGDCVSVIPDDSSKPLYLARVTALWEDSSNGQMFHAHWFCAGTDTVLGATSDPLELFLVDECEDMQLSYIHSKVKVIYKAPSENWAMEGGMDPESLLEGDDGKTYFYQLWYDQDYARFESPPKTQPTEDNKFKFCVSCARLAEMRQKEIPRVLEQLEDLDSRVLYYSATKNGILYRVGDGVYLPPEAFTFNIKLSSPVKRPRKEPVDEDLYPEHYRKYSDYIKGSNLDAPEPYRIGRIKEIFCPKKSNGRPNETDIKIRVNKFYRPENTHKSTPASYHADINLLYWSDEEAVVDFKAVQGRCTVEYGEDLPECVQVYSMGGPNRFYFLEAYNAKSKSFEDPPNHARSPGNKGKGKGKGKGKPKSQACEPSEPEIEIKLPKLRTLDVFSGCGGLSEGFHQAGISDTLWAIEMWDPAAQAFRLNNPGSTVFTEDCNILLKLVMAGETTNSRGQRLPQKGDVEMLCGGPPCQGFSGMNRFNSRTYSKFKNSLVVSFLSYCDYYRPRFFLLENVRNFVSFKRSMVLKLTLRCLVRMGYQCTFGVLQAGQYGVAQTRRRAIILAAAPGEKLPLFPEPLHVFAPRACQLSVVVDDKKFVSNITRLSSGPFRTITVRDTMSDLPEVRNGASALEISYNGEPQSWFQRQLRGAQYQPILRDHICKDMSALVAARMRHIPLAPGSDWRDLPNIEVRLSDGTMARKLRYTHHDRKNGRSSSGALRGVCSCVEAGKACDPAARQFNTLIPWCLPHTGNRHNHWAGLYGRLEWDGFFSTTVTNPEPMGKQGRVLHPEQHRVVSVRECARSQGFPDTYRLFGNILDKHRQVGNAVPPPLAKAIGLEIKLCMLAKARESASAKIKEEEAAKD
# * hit, by the source's call; . = no result given.
SMILES,LMPTP inh,Scp1 inh,Rpn11 inh,SUMO1 PPI mod,STEP inh,DNMT1 block
O=C(NN1C(=O)C2C(C1=O)C1C=CC2C12CC2)c1ccc(Cl)cc1 (stereo unspecified),-2.7,-3.6,1.8,0.8,2.4,-2.2
CC(=O)Nc1ccc(C(=O)OCC(=O)N2CCN(C(=O)c3ccco3)CC2)cc1,0.0,-7.3,-6.2,2.3,-1.8,5.6
Cc1ccc(-n2c(N)c(C(=O)N3CCCCC3)sc2=S)cc1,-1.0,2.5,-1.8,-30.0,4.6,-1.8
CCOC(=O)N=Nc1c(O)n(CC(=O)OC)c2ccccc12,-2.0,4.6,-0.9,-16.6,-0.4,-1.5
COc1ccc2cc(C(=O)N/N=C/c3sc4ccccc4c3O)ccc2c1,50.8*,85.4*,.,-24.9,17.6,-8.3
CCOC(=O)c1c(NC(=O)CSc2nnc(C)c(=O)[nH]2)sc(C)c1-c1ccc(C)cc1,2.1,-5.4,3.5,38.4*,2.9,-3.0
Cn1c(SCC(=O)NC2CCCCC2)nnc1-c1cccc(N)c1,-1.4,-4.6,-4.3,40.5*,2.8,-1.3
O=S(=O)(c1ccc(Cl)cc1)N1CCC2(CC1)CO2,0.0,-4.9,2.2,5.0,-1.1,0.6
CCN1C(=O)N(CC)C2C1N(CO)C(=O)N2CO (stereo unspecified),-0.9,-0.9,-6.6,0.9,-0.5,1.6
COc1cccc2c1NC(C(=O)O)C1CC=CC21 (stereo unspecified),51.8*,74.3*,-24.4,52.1*,69.9*,97.6*
Cc1ccc(NCC(=O)N/N=C/c2cccc(Br)c2)cc1,3.4,2.0,-0.5,0.5,-2.0,3.6
CC[C@@]1(O)C(=O)OCc2c1cc1n(c2=O)Cc2cc3c(CN(C)C)c(O)ccc3nc2-1,0.2,-3.8,-181.5,-28.9,-5.8,22.6
O=C1Cc2cc([N+](=O)[O-])ccc2N1c1c(Cl)cccc1Cl,1.2,-9.1,2.3,-19.0,0.5,-17.1
O=c1cc(CN2CCN(Cc3ccccc3)CC2)c2ccc(O)c(O)c2o1,55.3*,28.9,-21.7,-8.7,4.2,4.1
CCC1CCCCN1CCCNC(=O)CN1C(=O)COc2ccc(S(=O)(=O)N3CCC(C)CC3)cc21 (stereo unspecified),-2.8,0.6,0.8,40.2*,-1.2,1.4
CC1OC2CC(=O)OC2C2=C1C(=O)c1c(O)cccc1C2=O (stereo unspecified),18.3,.,-44.7,3.0,9.2,74.7*
C=CCOc1ccccc1CN(C(=O)CCl)c1ccc2c(c1)OCO2,-0.3,-9.8,1.1,-1.9,-1.3,78.7*
c1ccc2c(NCCc3c[nH]c4ccccc34)c3ccccc3nc2c1,56.9*,-7.7,-12.3,-44.4,2.6,72.4*
CCC(CO)Oc1cc(NC(=O)c2cccc(OC)c2)c2ncn(C(C)C)c2c1 (stereo unspecified),0.4,0.8,33.2,60.8*,4.4,-25.2
O=c1c2[nH]c3ccc(Br)cc3c2ncn1Cc1ccncc1,.,6.0,.,.,.,.
COc1ccc(S(=O)(=O)Nc2c(C)cccc2C)cc1-n1cnnn1,-2.8,-10.1,-0.2,11.6,0.5,-0.6
O=C(O)c1ccccc1-c1ccccc1C(=O)Nc1ccc(-c2nc3cc(Cl)ccc3o2)cc1,1.4,-2.7,4.0,26.4,-0.5,-2.6
CC(=O)C(=Cc1ccc(C(=O)O)cc1)C(C)=O,0.2,14.7,-0.1,-4.3,1.9,9.1
CCOC(=O)c1ccc(N2CC(O)=C(c3nc4ccccc4c(=O)[nH]3)C2=N)cc1,-1.5,8.6,32.5,49.7*,-1.0,-2.7
